Measured values: ChEMBL document CHEMBL1154253, “Synthesis and serotonin transporter activity of sulphur-substituted alpha-alkyl phenethylamines as a new class of anticancer agents” (Eur J Med Chem, 2009)

Legend:
HEK293 = test: Cytotoxicity against human HEK293 cells after 48 hrs by neutral red assay; assay type: cell-based; settings: HEK293, 48 h, read-out: pEC50 (converted)
Method in brief: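 Neutral Red uptake: 5 × 10⁴ cells/well grown 24–36 h to sub-confluence, then treated 48 h. Cells incubated 3 ± 1 h with NR dye, washed and solubilised in 50% ethanol–1% acetic acid, and absorbance read at 540 nm (690 nm background). Viability given as % of vehicle-treated cells. pEC50 obtained by sigmoidal regression (Hill slope 1) using 4 concentrations in triplicate on two independent days. SERT-line values compared with parental HEK293 by two-way ANOVA with Bonferroni test. Sodium azide 30 mM and Triton-X 2% as positive controls.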

[1] = Antiproliferative activity against human MUTU-I cells at 50 uM after 24 hrs by alamar blue assay; assay type: functional
Method in brief: (§1)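 Alamar Blue viability: 1–5 × 10⁴ cells/well seeded, drug-treated for the stated time, then 10 µl Alamar Blue added and incubated 4–6 h at 37 °C in the dark. Fluorescence read at ex 544/em 590 nm, medium-only background subtracted, untreated cells = 100% viability. Taxol 10 µM as positive control. Mean ± S.E.M. of six points (triplicate on two independent days).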

[2] = Cytotoxicity against human PBMC assessed as cell viability at 50 uM after 24 hrs by alamar blue assay; assay type: cell-based; settings: read-out: Activity
Method in brief: (§2)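 PBMCs from a healthy donor, separated on Ficoll and resuspended in IMDM with FCS and penicillin/streptomycin. Seeded at 1–5 × 10⁴ cells/200 µl and treated 24 h. Alamar Blue added, fluorescence read at ex 544/em 590 nm, background subtracted, untreated cells = 100% viability. Mean + S.E.M.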

DG-75 [3] = test: Induction of apoptosis in human DG75 cells after 72 hrs by annexin V-propidium iodide staining-based FACS analysis; assay type: functional, cell-based; settings: DG-75, 72 h
[4] = Antiproliferative activity against human MUTU-I cells assessed as cell viability at 50 uM after 24 hrs by alamar blue assay; assay type: functional; settings: read-out: Activity; method in brief: as §1
MCF7 [5] = test: Antiproliferative activity against human MCF7 cells assessed as cell viability at 50 uM after 24 hrs by alamar blue assay; assay type: functional; settings: MCF7, 24 h, read-out: Activity; method in brief: as §1
DG-75 [6] = test: Induction of apoptosis in human DG75 cells at 50 uM after 72 hrs by annexin V-propidium iodide staining-based FACS analysis; assay type: functional
MCF7 [7] = test: Antiproliferative activity against human MCF7 cells at 50 uM after 24 hrs by alamar blue assay; assay type: functional; method in brief: as §1
[8] = Induction of apoptosis in human MUTU-I cells after 24 hrs by annexin V-propidium iodide staining-based FACS analysis; assay type: functional, cell-based
MDA-MB-231 = test: Antiproliferative activity against human MDA-MB-231 cells at 50 uM after 24 hrs by alamar blue assay; assay type: functional; method in brief: as §1
[9] = Induction of apoptosis in human MUTU-I cells at 10 to 50 uM after 24 hrs by annexin V-propidium iodide staining-based FACS analysis; assay type: functional
[10] = Antiproliferative activity against […] cells at 50 uM after 24 hrs by alamar blue assay; assay type: functional, 4T1; method in brief: as §1
HL-60 [11] = test: Induction of apoptosis in human HL60 cells after 24 hrs by annexin V-propidium iodide staining-based FACS analysis; assay type: functional, cell-based; settings: HL-60, 24 h
SH-SY5Y = test: Cytotoxicity against human SH-SY5Y cells after 48 hrs by neutral red assay; assay type: functional, cell-based
PBMC = test: Cytotoxicity against human PBMC at 10 uM after 24 hrs by alamar blue assay; assay type: cell-based; method in brief: as §2
DG-75 [12] = test: Antiproliferative activity against human DG75 cells assessed as cell viability at 50 uM after 72 hrs by alamar blue assay; assay type: functional; settings: DG-75, 72 h, read-out: Activity; method in brief: as §1
[13] = molecular target: Sodium-dependent serotonin transporter (Rattus norvegicus, UniProt P31652); test: Inhibition of [3H]5-HT reuptake at rat SERT expressed in HEK293 cells after 2 mins by liquid scintillation counting; assay type: cell-based
Chain of Sodium-dependent serotonin transporter (P31652 whole entry): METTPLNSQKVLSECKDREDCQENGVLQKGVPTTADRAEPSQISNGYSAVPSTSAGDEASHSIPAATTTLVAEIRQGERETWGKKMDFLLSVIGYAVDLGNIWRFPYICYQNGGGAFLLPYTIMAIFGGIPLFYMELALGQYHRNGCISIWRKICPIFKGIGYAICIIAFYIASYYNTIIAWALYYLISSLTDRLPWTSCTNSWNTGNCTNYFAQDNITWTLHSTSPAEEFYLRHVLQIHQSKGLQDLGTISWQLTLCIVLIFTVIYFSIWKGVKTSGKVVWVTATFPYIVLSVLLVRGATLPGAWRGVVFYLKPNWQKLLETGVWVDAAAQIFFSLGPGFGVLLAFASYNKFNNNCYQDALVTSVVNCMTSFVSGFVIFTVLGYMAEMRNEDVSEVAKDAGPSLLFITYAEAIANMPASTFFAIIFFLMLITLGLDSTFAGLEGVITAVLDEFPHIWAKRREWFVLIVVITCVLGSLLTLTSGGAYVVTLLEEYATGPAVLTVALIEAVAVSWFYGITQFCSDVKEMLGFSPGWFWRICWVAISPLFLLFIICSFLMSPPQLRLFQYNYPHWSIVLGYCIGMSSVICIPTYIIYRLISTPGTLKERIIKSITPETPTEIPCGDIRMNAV

HL-60 [14] = test: Induction of apoptosis in human HL60 cells at 10 to 50 uM after 24 hrs by annexin V-propidium iodide staining-based FACS analysis; assay type: functional
DG-75 [15] = test: Antiproliferative activity against human DG75 cells at 50 uM after 72 hrs by alamar blue assay; assay type: functional; method in brief: as §1
DG-75 [16] = test: Induction of apoptosis in human DG75 cells at 10 to 50 uM after 72 hrs by annexin V-propidium iodide staining-based FACS analysis; assay type: functional

**Q.** Which EC50 (HEK293) does the source give for `CC(N)Cc1ccc(Sc2ccccc2)cc1` (stereo unspecified) here?
**A.** Its EC50 is 2.75 µM.

**Q.** What about the Activity [1] of the same compound?
**A.** Its Activity is 90%.

**Q.** What about the viability at 24 h, 50 µM [2] of the same compound?
**A.** The viability at 24 h, 50 µM was 50%.

**Q.** And the EC50 (DG-75 [3])?
**A.** Its EC50 is 23.7 µM.

**Q.** And the viability at 50 µM [4]?
**A.** The viability at 50 µM was 10%.

**Q.** What about the viability at 50 µM (MCF7 [5]) of the same compound?
**A.** The viability at 50 µM was < 10%.

**Q.** And the Activity (DG-75 [6])?
**A.** The Activity was 40%.

**Q.** What about the Activity (MCF7 [7]) of the same compound?
**A.** The Activity was 40%.

**Q.** What about the EC50 [8] of the same compound?
**A.** Its EC50 is 14.2 µM.

**Q.** What about the Activity (MDA-MB-231) of the same compound?
**A.** The Activity was 90%.

**Q.** And the Activity [9]?
**A.** The Activity was 40%.

**Q.** And the Activity [10]?
**A.** The Activity was 90%.

**Q.** And the EC50 (HL-60 [11])?
**A.** Its EC50 is 19.6 µM.

**Q.** And the EC50 (SH-SY5Y; read-out: EC50)?
**A.** The EC50 was 1 µM.

**Q.** What about the EC50 (SH-SY5Y; read-out: pEC50 (converted)) of the same compound?
**A.** Its EC50 is 13.2 µM.

**Q.** And the Activity (PBMC)?
**A.** The Activity was “Non-toxic”.

**Q.** And the viability at 50 µM (DG-75 [12])?
**A.** Its viability at 50 µM is 10%.

**Q.** What about the IC50 [13] of the same compound?
**A.** The IC50 was 14.3 µM.

**Q.** What about the Activity (HL-60 [14]) of the same compound?
**A.** Its Activity is 40%.

**Q.** And the Activity (DG-75 [15])?
**A.** The Activity was 90%.

**Q.** What about the Activity (DG-75 [16]) of the same compound?
**A.** The Activity was 40%.
